Data from ChEMBL document CHEMBL3603756, “Synthesis and apoptotic activity of new pyrazole derivatives in cancer cell lines” (2015).
The source made the active and inactive calls. No cut-off for these calls is given here.

Columns and labels:
[1] = test system: HEp-2; assay: Induction of cell cycle arrest in human Hep2 cells assessed accumulation at G2/M phase at 10 ug/ml incubated for 24 hrs by propidium iodide staining based flow cytometry (reference value: 7.82%); assay type: functional
[2] = test system: HEp-2; assay: Induction of cell cycle arrest in human Hep2 cells assessed accumulation at S phase at 50 ug/ml incubated for 24 hrs by propidium iodide staining based flow cytometry (reference value: 21.06%); assay type: functional
[3] = test system: HEp-2; assay: Reduction in HSP27 protein levels in human Hep2 cells at 50 ug/ml incubated for 24 hrs by protein array method; assay type: functional, cell-based
[4] = test system: THP-1; assay: Cytotoxicity against human THP1 cells assessed as cell viability at 50 ug/ml incubated for 24 hrs by MTS assay; assay type: functional; conditions: THP-1, 24 h, read-out: Activity
In short: (§1)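 Cells were held at 37 °C, 5% CO2 in humid air. HEp-2 (5 x 10³/well) and HCT-8 (7 x 10³/well) grew in DMEM + 10% heat-inactivated FBS and got compound (binary dilutions) 24 h after seeding. THP-1 (5 x 10³ cells, RPMI-1640 + 10% FBS) were added directly to the dilutions. Exposure lasted 24 h. MTS (CellTiter 96 AQueous One) read-out was absorbance at 490 nm.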

[5] = test system: HEp-2; assay: Reduction in HSP70 protein levels in human Hep2 cells at 50 ug/ml incubated for 24 hrs by protein array method; assay type: functional, cell-based
[6] = test system: HEp-2; assay: Reduction in pro-caspase-3 levels in human Hep2 cells at 50 ug/ml incubated for 24 hrs by protein array method; assay type: functional, cell-based
[7] = Reduction in PRKAA1 gene expression in human Hep2 cells at 50 ug/ml incubated for 24 hrs by real-time PCR method; assay type: functional, cell-based; conditions: HEp-2
In short: (§2)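 HEp-2 cells were treated 24 h at 10 or 50 µg/mL. Total RNA was extracted with Trizol, and 2 µg was reverse-transcribed. 50 ng cDNA went into TaqMan real-time PCR with beta-actin as endogenous control. Relative expression was calculated by the ∆∆CT method. Each experiment was run three times.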

[8] = Reduction in PRKAA2 gene expression in human Hep2 cells at 10 ug/ml incubated for 24 hrs by real-time PCR method; assay type: functional, cell-based; conditions: HEp-2; in short: as §2
[9] = Cytotoxicity against human Hep2 cells assessed as cell viability at 50 ug/ml incubated for 24 hrs by MTS assay; assay type: functional; conditions: HEp-2, 24 h, read-out: Activity; in short: as §1
[10] = test system: HCT-8; assay: Induction of apoptosis in human HCT8 cells assessed early apoptosis level at 50 ug/ml incubated for 24 hrs by annexin V-FITC and propidium iodide staining based flow cytometry (reference value: 0.75%); assay type: functional
[11] = test system: HEp-2; assay: Increase in Fas/TNFRSF6 protein expression in human Hep2 cells at 50 ug/ml incubated for 24 hrs by protein array method; assay type: functional, cell-based
[12] = test system: HCT-8; assay: Induction of apoptosis in human HCT8 cells assessed late apoptosis level at 50 ug/ml incubated for 24 hrs by annexin V-FITC and propidium iodide staining based flow cytometry (reference value: 4.8%); assay type: functional
[13] = test system: THP-1; assay: Cytotoxicity against human THP1 cells assessed as cell viability at 25 ug/ml incubated for 24 hrs by MTS assay; assay type: functional; conditions: THP-1, 24 h, read-out: Activity; in short: as §1
[14] = test system: HEp-2; assay: Reduction in livin protein levels in human Hep2 cells at 50 ug/ml incubated for 24 hrs by protein array method; assay type: functional, cell-based
[15] = test system: HEp-2; assay: Increase in cleaved-caspase-3 levels in human Hep2 cells at 50 ug/ml incubated for 24 hrs by protein array method; assay type: functional, cell-based
[16] = Cytotoxicity against human Hep2 cells assessed as cell viability at 12.5 ug/ml incubated for 24 hrs by MTS assay; assay type: functional; conditions: HEp-2, 24 h, read-out: Activity; in short: as §1
[17] = test system: HEp-2; assay: Induction of cell cycle arrest in human Hep2 cells assessed accumulation at G0/G1 phase at 50 ug/ml incubated for 24 hrs by propidium iodide staining based flow cytometry (reference value: 74.51%); assay type: functional
[18] = test system: HCT-8; assay: Induction of apoptosis in human HCT8 cells assessed viable cells level at 50 ug/ml incubated for 24 hrs by annexin V-FITC and propidium iodide staining based flow cytometry (reference value: 93.3%); assay type: functional
[19] = test system: HEp-2; assay: Increase in FADD protein expression in human Hep2 cells at 50 ug/ml incubated for 24 hrs by protein array method; assay type: functional, cell-based
[20] = Cytotoxicity against human HCT8 cells assessed as cell viability at 50 ug/ml incubated for 24 hrs by MTS assay; assay type: functional; conditions: HCT-8, 24 h, read-out: Activity; in short: as §1
[21] = test system: HCT-8; assay: Induction of apoptosis in human HCT8 cells assessed necrosis level at 50 ug/ml incubated for 24 hrs by annexin V-FITC and propidium iodide staining based flow cytometry (reference value: 1.12%); assay type: functional
[22] = test system: HEp-2; assay: Reduction in survivin protein levels in human Hep2 cells at 50 ug/ml incubated for 24 hrs by protein array method; assay type: functional, cell-based
[23] = test system: HEp-2; assay: Increase in caspase-8 levels in human Hep2 cells at 50 ug/ml incubated for 24 hrs by protein array method; assay type: functional, cell-based
[24] = Cytotoxicity against human HCT8 cells assessed as cell viability at 12.5 ug/ml incubated for 24 hrs by MTS assay; assay type: functional; conditions: HCT-8, 24 h, read-out: Activity; in short: as §1
[25] = test system: THP-1; assay: Cytotoxicity against human THP1 cells assessed as cell viability at 12.5 ug/ml incubated for 24 hrs by MTS assay; assay type: functional; conditions: THP-1, 24 h, read-out: Activity; in short: as §1
[26] = test system: HEp-2; assay: Increase in TRAIL-R1 protein expression in human Hep2 cells at 50 ug/ml incubated for 24 hrs by protein array method; assay type: functional, cell-based
[27] = test system: HEp-2; assay: Induction of cell cycle arrest in human Hep2 cells assessed accumulation at G0/G1 phase at 10 ug/ml incubated for 24 hrs by propidium iodide staining based flow cytometry (reference value: 74.51%); assay type: functional
[28] = test system: HEp-2; assay: Reduction in c-IAP2 levels in human Hep2 cells at 50 ug/ml incubated for 24 hrs by protein array method; assay type: functional, cell-based
[29] = test system: HEp-2; assay: Increase in TRAIL-R2 protein expression in human Hep2 cells at 50 ug/ml incubated for 24 hrs by protein array method; assay type: functional, cell-based
[30] = test system: HEp-2; assay: Induction of cell cycle arrest in human Hep2 cells assessed accumulation at G2/M phase incubated for 24 hrs by propidium iodide staining based flow cytometry; assay type: functional
[31] = test system: HEp-2; assay: Induction of cell cycle arrest in human Hep2 cells assessed accumulation at G2/M phase at 50 ug/ml incubated for 24 hrs by propidium iodide staining based flow cytometry (reference value: 7.82%); assay type: functional
[32] = test system: HEp-2; assay: Induction of cell cycle arrest in human Hep2 cells assessed accumulation at S phase at 10 ug/ml incubated for 24 hrs by propidium iodide staining based flow cytometry (reference value: 21.06%); assay type: functional
[33] = Reduction in PRKAA2 gene expression in human Hep2 cells at 50 ug/ml incubated for 24 hrs by real-time PCR method; assay type: functional, cell-based; conditions: HEp-2; in short: as §2
[34] = test system: HEp-2; assay: Induction of apoptosis in human Hep2 cells assessed as increase in p53 S15/S46/S392 phosphorylation level at 50 ug/ml incubated for 24 hrs by protein array method; assay type: functional, cell-based
[35] = test system: HEp-2; assay: Reduction in XIAP levels in human Hep2 cells at 50 ug/ml incubated for 24 hrs by protein array method; assay type: functional, cell-based
[36] = Reduction in PRKAA1 gene expression in human Hep2 cells at 10 ug/ml incubated for 24 hrs by real-time PCR method; assay type: functional, cell-based; conditions: HEp-2; in short: as §2
[37] = Cytotoxicity against human Hep2 cells assessed as cell viability at 25 ug/ml incubated for 24 hrs by MTS assay; assay type: functional; conditions: HEp-2, 24 h, read-out: Activity; in short: as §1
[38] = Cytotoxicity against human HCT8 cells assessed as cell viability at 25 ug/ml incubated for 24 hrs by MTS assay; assay type: functional; conditions: HCT-8, 24 h, read-out: Activity; in short: as §1
[39] = test system: HEp-2; assay: Reduction in c-IAP1 levels in human Hep2 cells at 50 ug/ml incubated for 24 hrs by protein array method; assay type: functional, cell-based

| SMILES | Activity [1] | Activity [2] | viability at 50 µg/mL [4] | Activity [7] | Activity [8] | viability at 50 µg/mL [9] | Activity [10] | Activity [12] | viability at 25 µg/mL [13] | viability at 12.5 µg/mL [16] | Activity [17] | Activity [18] | viability at 50 µg/mL [20] | Activity [21] | viability at 12.5 µg/mL [24] | viability at 12.5 µg/mL [25] | Activity [27] | Activity [30] | Activity [31] | Activity [32] | also measured |
| --- | --- | --- | --- | --- | --- | --- | --- | --- | --- | --- | --- | --- | --- | --- | --- | --- | --- | --- | --- | --- | --- |
| Cc1cs/c(=N\C(=O)c2cnn(C)c2)n1-c1ccc(I)cc1 | 9.07% | 27.45% | 37.2% | Active | Active | 90% | 2.91% | 3.89% | 86.9% | 100% | 50.7% | 91.8% | 91.8% | 1.41% | 100% | 99% | 66.94% | Dose-dependent effect | 25.92% | 23.56% | Activity [3]: Active; Activity [5]: Active; Activity [6]: Active; Activity [11]: Active; Activity [14]: Active; Activity [15]: Active; Activity [19]: Active; Activity [22]: Active; Activity [23]: Active; Activity [26]: Active; Activity [28]: Active; Activity [29]: Active; Activity [33]: Active; Activity [34]: Active; Activity [35]: Active; Activity [36]: Active; viability at 25 µg/mL [37]: 100%; viability at 25 µg/mL [38]: 100%; Activity [39]: Active |
| Cn1cc(C(=O)NC(=S)Nc2ccc(I)cc2)cn1 | 11.98% | 24.79% | 35.2% | Active | Active | 93% | 2.31% | 3.1% | 79.3% | 100% | 74.24% | 93.3% | 93.3% | 1.25% | 100% | 100% | 71.62% | Dose-dependent effect | 15.88% | 17.26% | Activity [33]: Active; Activity [36]: Active; viability at 25 µg/mL [37]: 100%; viability at 25 µg/mL [38]: 100% |
| Cn1cc(C(=O)/N=C2\SCC(C)(O)N2c2ccc(Br)cc2)cn1 (centres undefined) | 19.88% | 28.71% | 33.9% | Active | Active | 91% | 6.22% | 6.76% | 67.4% | 100% | 37.33% | 85.7% | 85.7% | 1.34% | 98% | 95% | 62.35% | Dose-dependent effect | 39.46% | 19.2% | Activity [33]: Active; Activity [36]: Active; viability at 25 µg/mL [37]: 92%; viability at 25 µg/mL [38]: 95% |
| Cc1cs/c(=N\C(=O)c2cnn(C)c2)n1-c1ccc(Br)cc1 | 7.76% | 24.2% | 41.6% | Active | Active | 85% | 4.47% | 3.44% | 87.6% | 100% | 63.34% | 89.4% | 89.4% | 2.66% | 100% | 97% | 74.24% | Dose-dependent effect | 19.45% | 21.45% | Activity [33]: Active; Activity [36]: Active; viability at 25 µg/mL [37]: 95%; viability at 25 µg/mL [38]: 97% |
| Cn1cc(C(=O)NC(=S)Nc2ccccc2I)cn1 | 6.86% | 18.14% | 31.3% | Active | Active | 90% | 2.01% | 3.75% | 84% | 100% | 67.6% | 91.8% | 91.8% | 2.49% | 100% | 100% | 76.4% | Dose-dependent effect | 15.92% | 21.88% | Activity [33]: Active; Activity [36]: Active; viability at 25 µg/mL [37]: 100%; viability at 25 µg/mL [38]: 100% |
| Cn1cc(C(=O)NC(=S)Nc2ccc(Br)cc2)cn1 | 9.91% | 22.6% | 37% | Active | Active | 90% | 2.78% | 3.83% | 72.9% | 100% | 67.63% | 91.7% | 91.7% | 1.73% | 100% | 100% | 75.28% | Dose-dependent effect | 18.75% | 16.97% | Activity [33]: Active; Activity [36]: Active; viability at 25 µg/mL [37]: 100%; viability at 25 µg/mL [38]: 100% |
